Source: ChEMBL document CHEMBL1269007, “Synthesis and biological evaluation of Apogossypolone derivatives as pan-active inhibitors of antiapoptotic B-cell lymphoma/leukemia-2 (Bcl-2) family proteins” (J Med Chem, 2010)
Calls of active or inactive are those of the source. The rule behind the calls is not given here.

Legend:
Bcl-2-like protein 1 [1] = target: T1, Bcl-2-like protein 1 (Homo sapiens, UniProt Q07817); assay: Binding affinity Bcl-xL at 200 uM by one-dimensional 1H nuclear magnetic resonance spectroscopy
Bcl-2-like protein 1 [2] = target: T1, Bcl-2-like protein 1; assay: Displacement of F-BakBH3 from Bcl-xL after 30 mins by fluorescence polarization assay
Outline: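 GST-Bcl-XL ΔTM (100 nM) preincubated with varying compound concentrations in PBS pH 7.4 for 10 min at room temperature. FITC-labelled Bak BH3 peptide (2.5 μL of 100 nM stock) then added. Polarization read at 480/535 nm after 30 min at room temperature. Wild-type and mutant Bak BH3 peptides served as plate controls. IC50 from sigmoidal dose-response fit; mean of three independent experiments ± SE.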

Bcl-2-related protein A1 = target: T2, Bcl-2-related protein A1 (Homo sapiens, UniProt Q16548); assay: Displacement of F-BakBH3 from Bfl-1 after 30 mins by fluorescence polarization assay
T2 sequence (Q16548 whole entry): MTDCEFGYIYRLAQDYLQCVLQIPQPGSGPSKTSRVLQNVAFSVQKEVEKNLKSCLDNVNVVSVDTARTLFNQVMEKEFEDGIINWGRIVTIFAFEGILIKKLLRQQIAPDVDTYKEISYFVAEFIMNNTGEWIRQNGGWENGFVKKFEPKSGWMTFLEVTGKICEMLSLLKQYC

[3] = Metabolic stability of the compound in rat plasma after 40 mins; type: ADME, cell-free; settings: read-out: Stability
[4] = Metabolic stability of the compound in rat microsomes after 40 mins; type: ADME, Microsome; settings: read-out: Stability
Mus musculus [5] = assay: Reduction of spleen weight in ip dosed human Bcl2 expressing B6 transgenic BALB/c mouse administered as single dose after 24 hrs; type: functional, organism-based
Mus musculus [6] = assay: Reduction of spleen weight in human Bcl2 expressing B6 transgenic BALB/c mouse at 60 umol/kg, ip administered as single dose after 24 hrs; type: functional; set-up: scale not given: the % may be the effect or the level left
Mus musculus [7] = assay: Toxicity in human Bcl2 expressing B6 transgenic BALB/c mouse up to 120 umol/kg, ip administered as single dose after 24 hrs; type: organism-based; settings: in vivo
Outline: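 B6 Bcl-2 transgenic Balb/c mice, age- and sex-matched, given one intraperitoneal dose (60 or 120 μmol/kg, also 30 μmol/kg) in ethanol:Cremophor EL:saline 10:10:80, 500 μL; survival and signs of toxicity observed over 24 h before sacrifice.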

[8] = target: Apoptosis regulator Bcl-2 (Homo sapiens, UniProt P10415); assay: Displacement of FITC-Bim BH3 peptide from Bcl-2 after 10 mins by fluorescence polarization assay
[9] = target: Induced myeloid leukemia cell differentiation protein Mcl-1 (Homo sapiens, UniProt Q07820); assay: Displacement of FITC-Bim BH3 peptide from Mcl-1 after 10 mins by fluorescence polarization assay
Mus musculus [10] = assay: Toxicity in human PPC1 cells xenografted nude mouse assessed as mortality at 25 mg/kg, ip administered weekly 3 times; type: organism-based, PPC-1; set-up: dose 25 mg/kg, route intraperitoneal; settings: in vivo
Outline: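 PPC-1 flank xenografts (5×10^6 cells s.c.) in female 6-week-old nude mice, size-matched at 200 mm³, 6 per group. Compound given i.p. three times in the first week in ethanol:Cremophor EL:saline 10:10:80 (500 μL); controls got saline. Survival and body weight monitored during week 1.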

Mus musculus [11] = assay: Toxicity in human Bcl2 expressing B6 transgenic BALB/c mouse assessed as mortality at 60 umol/kg, ip administered as single dose after 24 hrs; type: organism-based; settings: in vivo
Outline: (§1)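 Age- and sex-matched B6 Bcl2 transgenic mice (human BCL-2/IgH minigene on Balb/c background, no aggressive lymphoma yet) given a single i.p. injection of compound in 500 μL ethanol:Cremophor EL:saline 10:10:80. Controls received vehicle. Animals sacrificed at 24 h with Avertin; spleen removed and weighed.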

Mus musculus [12] = assay: Toxicity in human Bcl2 expressing B6 transgenic BALB/c mouse assessed as mortality at 30 umol/kg, ip administered as single dose after 24 hrs; type: organism-based; settings: in vivo; outline: as §1
Mus musculus [13] = assay: Reduction of spleen weight in human Bcl2 expressing B6 transgenic BALB/c mouse at 30 umol/kg, ip administered as single dose after 24 hrs; type: functional; set-up: scale not given: the % may be the effect or the level left
PC-3 = assay: Cytotoxicity against human PC3 cells expressing high level of Bcl-xL after 72 hrs by ATP-LITE assay; type: functional, cell-based; settings: PC-3, 72 h
Outline: (§2)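 Cells seeded in […] or RPMI1640 with 5 mM L-glutamine, 5% FBS, penicillin/streptomycin; H460 and H1299 at 2000, PC3 at 3000 cells/well. Compounds in 0.1% DMSO final added 24 h after seeding into fresh 5% serum medium; viability by ATP-LITE luminescence after 72 h, normalised to DMSO-treated cells.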

NCI-H460 = assay: Cytotoxicity against human H460 cells expressing high level of Bcl-2 after 72 hrs by ATP-LITE assay; type: functional, cell-based; settings: NCI-H460, 72 h; outline: as §2
[14] = Cytotoxicity against human H1299 cells expressing high level of Mcl-1 after 72 hrs by ATP-LITE assay; type: functional, cell-based; settings: NCI-H1299, 72 h; outline: as §2
[15] = Cytotoxicity against human RS4:11 cells expressing high level of Bcl-2 and Bcl-xL after 72 hrs by annexin V-FITC and propidium iodide staining; type: functional, cell-based; settings: RS4-11, 72 h
[16] = Cytotoxicity against human BP3 cells expressing high level of Bfl-1 and Mcl-1 after 24 hrs by annexin V-FITC and propidium iodide staining; settings: BP3, 24 h
[17] = Cytotoxicity against human RS4:11 cells expressing high level of Bcl-2 and Bcl-xL after 24 hrs by annexin V-FITC and propidium iodide staining; settings: RS4-11, 24 h

T1 sequence (Q07817 whole entry): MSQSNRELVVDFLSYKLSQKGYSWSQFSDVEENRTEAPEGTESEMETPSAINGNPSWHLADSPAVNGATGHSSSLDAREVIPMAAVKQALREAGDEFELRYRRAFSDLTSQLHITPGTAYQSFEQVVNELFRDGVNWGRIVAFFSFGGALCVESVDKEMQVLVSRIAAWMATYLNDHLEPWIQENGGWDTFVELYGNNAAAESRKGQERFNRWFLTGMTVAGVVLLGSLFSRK
Apoptosis regulator Bcl-2, sequence (P10415 whole entry): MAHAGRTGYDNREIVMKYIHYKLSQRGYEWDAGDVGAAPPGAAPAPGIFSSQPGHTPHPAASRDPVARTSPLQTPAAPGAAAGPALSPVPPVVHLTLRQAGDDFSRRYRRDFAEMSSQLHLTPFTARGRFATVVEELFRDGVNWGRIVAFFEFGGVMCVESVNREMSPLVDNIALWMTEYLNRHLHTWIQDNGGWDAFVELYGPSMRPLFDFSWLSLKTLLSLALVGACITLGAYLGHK
Induced myeloid leukemia cell differentiation protein Mcl-1, sequence (Q07820 whole entry): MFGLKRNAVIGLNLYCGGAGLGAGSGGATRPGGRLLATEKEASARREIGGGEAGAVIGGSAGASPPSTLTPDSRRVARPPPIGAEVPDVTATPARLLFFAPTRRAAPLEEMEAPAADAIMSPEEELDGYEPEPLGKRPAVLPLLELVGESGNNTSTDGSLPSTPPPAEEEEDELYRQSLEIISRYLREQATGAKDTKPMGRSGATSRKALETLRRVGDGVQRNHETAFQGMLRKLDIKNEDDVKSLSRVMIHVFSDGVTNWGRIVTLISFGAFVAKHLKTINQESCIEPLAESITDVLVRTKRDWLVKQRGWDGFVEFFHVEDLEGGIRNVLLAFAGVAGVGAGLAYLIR

SMILES	Activity (Bcl-2-like protein 1 [1])	Ki (Bcl-2-like protein 1 [2]) [µM]	Ki (Bcl-2-related protein A1) [µM]	remaining at 40 min [3] [%]	remaining at 40 min [4] [%]	Activity (Mus musculus [5])	Ki [8] [µM]	Ki [9] [µM]	IC50 (Bcl-2-like protein 1 [2]) [µM]	IC50 (Bcl-2-related protein A1) [µM]	IC50 [8] [µM]	IC50 [9] [µM]	EC50 (PC-3) [µM]	EC50 (NCI-H460) [µM]	EC50 [14] [µM]	EC50 [16] [µM]	EC50 [17] [µM]	other results
CC1=C(C2=C(C)C(=O)c3c(cc(O)c(O)c3CC(C)C)C2=O)C(=O)c2cc(O)c(O)c(CC(C)C)c2C1=O	Active	0.37	0.93	98	69	Dose-dependent effect	0.17	0.31										Activity (Mus musculus [6]): >30%; Activity (Mus musculus [7]): Non-toxic
Cc1cc2c(C(C)C)c(O)c(O)c(C=O)c2c(O)c1-c1c(C)cc2c(C(C)C)c(O)c(O)c(C=O)c2c1O [GOSSYPOL]																		Activity (Mus musculus [10]): Toxic
CC1=C(C2=C(C)C(=O)c3c(cc(O)c(O)c3Cc3ccc(Cl)cc3)C2=O)C(=O)c2cc(O)c(O)c(Cc3ccc(Cl)cc3)c2C1=O	Active	0.11	0.47			Dose-dependent effect	0.23	0.27	0.15	0.7	0.34	0.4						Activity (Mus musculus [11]): Toxic; Activity (Mus musculus [12]): Non-toxic; Activity (Mus musculus [13]): 76%
CC1=C(C2=C(C)C(=O)c3c(cc(O)c(O)c3CCCc3ccccc3)C2=O)C(=O)c2cc(O)c(O)c(CCCc3ccccc3)c2C1=O	Active	0.96	3.53	87	88	Dose-dependent effect	1.45	0.45	1.44	5.27	2.17	0.67	1.3	0.92	1.53			EC50 [15]: 3.83 µM
CC1=C(C2=C(C)C(=O)c3c(cc(O)c(O)c3CCc3ccc(OC(F)(F)F)cc3)C2=O)C(=O)c2cc(O)c(O)c(CCc3ccc(OC(F)(F)F)cc3)c2C1=O	Active					Dose-dependent effect							8.99	1.44	2.38	16.1	7.32	
CC1=C(C2=C(C)C(=O)c3c(cc(O)c(O)c3CCC(C)(C)c3ccccc3)C2=O)C(=O)c2cc(O)c(O)c(CCC(C)(C)c3ccccc3)c2C1=O	Active					Dose-dependent effect							2	1.62	2.16	30	15	
CC1=C(C2=C(C)C(=O)c3c(cc(O)c(O)c3Cc3ccc(-c4ccccc4)cc3)C2=O)C(=O)c2cc(O)c(O)c(Cc3ccc(-c4ccccc4)cc3)c2C1=O	Active					Dose-dependent effect							2.97	0.98	10.3	0.81	1.74	
CC1=C(C2=C(C)C(=O)c3c(cc(O)c(O)c3CC3CCCC3)C2=O)C(=O)c2cc(O)c(O)c(CC3CCCC3)c2C1=O	Active	2				Dose-dependent effect	1.53	2.07	2.99		2.27	3.08	5.5	0.7	2.32	12.8	9.83	
CC1=C(C2=C(C)C(=O)c3c(cc(O)c(O)c3CCCc3ccc(F)cc3)C2=O)C(=O)c2cc(O)c(O)c(CCCc3ccc(F)cc3)c2C1=O	Active					Dose-dependent effect							2.62	1.48	1.91	14.6	11.2	
CC1=C(C2=C(C)C(=O)c3c(cc(O)c(O)c3C(=O)NCC(C)c3ccccc3)C2=O)C(=O)c2cc(O)c(O)c(C(=O)NCC(C)c3ccccc3)c2C1=O (stereo not drawn)	Active	0.21	0.47	91	71	Dose-dependent effect	0.15	0.31	0.32	0.71	0.23	0.47			> 30		> 30	Activity (Mus musculus [11]): Toxic; Activity (Mus musculus [12]): Non-toxic
CC1=C(C2=C(C)C(=O)c3c(cc(O)c(O)c3CCC3CCCCC3)C2=O)C(=O)c2cc(O)c(O)c(CCC3CCCCC3)c2C1=O	Active	8.4		74	98	Dose-dependent effect	4.47	3.93	12.7		6.73	5.9	2.4	2.2	1.32	15.6	15.7	Activity (Mus musculus [7]): Non-toxic
CC1=C(C2=C(C)C(=O)c3c(cc(O)c(O)c3CCc3ccccc3)C2=O)C(=O)c2cc(O)c(O)c(CCc3ccccc3)c2C1=O	Active	1.2	6.47	81	89	Dose-dependent effect	1.73	0.87	1.79	9.72	2.57	1.29	1.4	1.04	0.85	8.72		EC50 [15]: 4.75 µM
CC1=C(C2=C(C)C(=O)c3c(cc(O)c(O)c3C(=O)NCc3cccc(C)c3)C2=O)C(=O)c2cc(O)c(O)c(C(=O)NCc3cccc(C)c3)c2C1=O	Active					Dose-dependent effect							5.44	6.16	> 30	21.6	> 30	
CCc1ccc(CCNC(=O)c2c(O)c(O)cc3c2C(=O)C(C)=C(C2=C(C)C(=O)c4c(cc(O)c(O)c4C(=O)NCCc4ccc(CC)cc4)C2=O)C3=O)cc1	Active	0.16	0.87			Dose-dependent effect	0.14	0.21	0.24	1.25	0.21	0.32					> 30	
CC1=C(C2=C(C)C(=O)c3c(cc(O)c(O)c3C(=O)Cc3ccccc3)C2=O)C(=O)c2cc(O)c(O)c(C(=O)Cc3ccccc3)c2C1=O	Active	0.24	0.46			Dose-dependent effect	0.15	0.23	0.34	0.69	0.22	0.35	5.44	7.38	> 30	9.58		EC50 [15]: > 30 µM
